# Measured values published in ChEMBL document CHEMBL2021856 (ACS Med Chem Lett, 2011).
# Tests used:
# Format in all cases: functional, cell-based
# [1] = target: T1, 5-hydroxytryptamine receptor 2A (Homo sapiens, UniProt P28223); assay: Agonist activity at human 5HT2A receptor expressed in HEK293 cells assessed as calcium flux measured every sec for 3 mins by FLIPR assay
# [2] = target: T2, 5-hydroxytryptamine receptor 2B (Homo sapiens, UniProt P41595); assay: Agonist activity at human 5HT2B receptor expressed in HEK293 cells assessed as calcium flux measured every sec for 3 mins by FLIPR assay
# [3] = target: T3, 5-hydroxytryptamine receptor 2C (Homo sapiens, UniProt P28335); assay: Agonist activity at human 5HT2C receptor expressed in HEK293 cells assessed as calcium flux measured every sec for 3 mins by FLIPR assay
# T3 sequence (P28335 whole entry): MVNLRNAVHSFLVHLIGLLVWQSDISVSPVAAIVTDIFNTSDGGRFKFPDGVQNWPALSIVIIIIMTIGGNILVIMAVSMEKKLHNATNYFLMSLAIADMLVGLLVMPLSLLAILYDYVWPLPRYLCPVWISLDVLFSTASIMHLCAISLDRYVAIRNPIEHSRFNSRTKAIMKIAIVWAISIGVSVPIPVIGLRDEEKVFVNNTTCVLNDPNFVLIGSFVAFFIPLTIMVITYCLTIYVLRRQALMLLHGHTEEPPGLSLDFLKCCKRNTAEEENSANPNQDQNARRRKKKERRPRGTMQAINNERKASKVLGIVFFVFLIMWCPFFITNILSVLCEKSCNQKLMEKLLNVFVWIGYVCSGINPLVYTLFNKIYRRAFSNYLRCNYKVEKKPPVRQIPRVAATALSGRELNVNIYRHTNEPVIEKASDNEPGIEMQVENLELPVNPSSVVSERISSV
# [4] = target: T4, 5-hydroxytryptamine receptor 2C (Homo sapiens) (UniProt P28335); assay: Agonist activity at human 5HT2C receptor expressed in HEK293 cells assessed as calcium flux measured every sec for 3 mins by FLIPR assay relative to 5HT
# T4 sequence (whole entry): T3 sequence (P28335 whole entry)
# Summary of the method: (§1)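 Calcium flux (Gαq-mediated) in HEK-293 cells stably expressing human 5-HT2A, 5-HT2B or 5-HT2C (INI isoform). […] Racemic trans mixtures were tested unless otherwise stated.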
# [5] = target: T1, 5-hydroxytryptamine receptor 2A; assay: Agonist activity at human 5HT2A receptor expressed in HEK293 cells assessed as calcium flux measured every sec for 3 mins by FLIPR assay relative to 5HT; summary of the method: as §1
# [6] = target: T2, 5-hydroxytryptamine receptor 2B; assay: Agonist activity at human 5HT2B receptor expressed in HEK293 cells assessed as calcium flux measured every sec for 3 mins by FLIPR assay relative to 5HT; summary of the method: as §1
# T2 sequence (P41595 whole entry): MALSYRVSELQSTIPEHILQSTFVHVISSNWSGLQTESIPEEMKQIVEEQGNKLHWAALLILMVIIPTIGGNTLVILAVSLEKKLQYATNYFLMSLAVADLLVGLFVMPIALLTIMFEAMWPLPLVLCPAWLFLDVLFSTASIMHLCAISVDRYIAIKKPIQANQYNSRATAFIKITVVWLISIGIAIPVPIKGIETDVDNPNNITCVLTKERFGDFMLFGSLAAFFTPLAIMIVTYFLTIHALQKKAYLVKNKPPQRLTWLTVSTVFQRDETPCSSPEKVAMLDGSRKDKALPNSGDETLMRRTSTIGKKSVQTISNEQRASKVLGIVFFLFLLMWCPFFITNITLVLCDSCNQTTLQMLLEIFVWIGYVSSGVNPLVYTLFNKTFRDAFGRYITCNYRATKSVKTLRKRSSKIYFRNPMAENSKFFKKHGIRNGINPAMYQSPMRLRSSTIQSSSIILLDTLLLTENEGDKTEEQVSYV
# T1 sequence (P28223 whole entry): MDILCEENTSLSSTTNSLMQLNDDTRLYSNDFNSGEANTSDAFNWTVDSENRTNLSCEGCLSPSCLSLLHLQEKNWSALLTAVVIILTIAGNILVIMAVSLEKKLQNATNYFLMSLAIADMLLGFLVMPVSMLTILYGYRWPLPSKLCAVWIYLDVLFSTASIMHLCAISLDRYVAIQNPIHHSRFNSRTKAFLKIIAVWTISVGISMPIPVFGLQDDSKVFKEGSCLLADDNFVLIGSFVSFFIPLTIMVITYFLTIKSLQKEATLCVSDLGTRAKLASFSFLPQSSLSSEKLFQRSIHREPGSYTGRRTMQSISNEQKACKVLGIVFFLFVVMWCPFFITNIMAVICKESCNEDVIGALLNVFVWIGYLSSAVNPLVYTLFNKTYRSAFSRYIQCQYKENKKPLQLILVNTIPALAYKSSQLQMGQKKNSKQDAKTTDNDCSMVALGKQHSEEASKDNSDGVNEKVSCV
Compound,EC50 ([1]; hek293),EC50 ([2]; hek293),EC50 ([3]; read-out: EC50),Emax [4],EC50 ([1]; read-out: EC50),EC50 ([2]; read-out: EC50),EC50 ([3]; hek293),Emax [5],Emax [6]
Cl.NC[C@@H]1C[C@H]1c1ccccc1OCC1CC1,Not Active,Not Active,978 nM,51%,–,–,–,–,–
NC[C@H]1C[C@@H]1c1cc(F)ccc1OCC1CC1,–,–,21 nM,–,894 nM,289 nM,–,–,–
NC[C@H]1C[C@@H]1c1ccccc1OCC1CC1,–,–,–,61%,–,–,–,–,–
COc1ccc(-c2cccc(C)c2)cc1[C@H]1C[C@@H]1CN.Cl (racemic),Not Active,Not Active,8710 nM,69%,–,–,–,–,–
COc1ccc(-c2ccc(C)cc2)cc1[C@H]1C[C@@H]1CN.Cl (racemic),Not Active,Not Active,–,–,–,–,Not Active,–,–
COc1ccc(-c2ccccc2F)cc1[C@H]1C[C@@H]1CN.Cl (racemic),Not Active,Not Active,3310 nM,69%,–,–,–,–,–
COc1ccc(-c2cccc(F)c2)cc1[C@H]1C[C@@H]1CN.Cl (racemic),Not Active,Not Active,7240 nM,59%,–,–,–,–,–
COc1ccc(-c2ccc(F)cc2)cc1[C@H]1C[C@@H]1CN.Cl (racemic),Not Active,Not Active,2190 nM,83%,–,–,–,–,–
CCCCc1ccc(-c2ccc(OC)c([C@H]3C[C@@H]3CN)c2)cc1.Cl (racemic),Not Active,Not Active,–,–,–,–,Not Active,–,–
Cc1ccc(OCC(C)C)c([C@H]2C[C@@H]2CN)c1.Cl (racemic),Not Active,Not Active,–,–,–,–,Not Active,–,–
CCCCOc1ccc(C)cc1[C@H]1C[C@@H]1CN.Cl (racemic),Not Active,Not Active,–,–,–,–,Not Active,–,–
CCOc1ccccc1[C@H]1C[C@@H]1CN (racemic),–,–,18 nM,99%,3020 nM,331 nM,–,64%,48%
CCCOc1ccccc1[C@H]1C[C@@H]1CN.Cl (racemic),Not Active,–,24 nM,70%,–,304 nM,–,–,16%
CC(C)COc1ccccc1[C@H]1C[C@@H]1CN.Cl (racemic),Not Active,Not Active,254 nM,84%,–,–,–,–,–
CCCCCOc1ccccc1[C@H]1C[C@@H]1CN.Cl (racemic),Not Active,Not Active,–,–,–,–,Not Active,–,–
Cl.NC[C@H]1C[C@@H]1c1ccccc1OCC1CC1 (racemic),Not Active,Not Active,–,–,–,–,–,–,–
Cl.NC[C@H]1C[C@@H]1c1ccccc1OCC1CCC1 (racemic),Not Active,Not Active,1210 nM,31%,–,–,–,–,–
Cl.NC[C@H]1C[C@@H]1c1ccccc1OCC1CCCCC1 (racemic),Not Active,Not Active,–,–,–,–,Not Active,–,–
Cl.NC[C@H]1C[C@@H]1c1ccccc1OCc1ccccc1 (racemic),Not Active,–,304 nM,74%,–,1080 nM,–,–,20%
COc1ccc(-c2ccccc2)cc1[C@H]1C[C@@H]1CN.Cl (racemic),Not Active,Not Active,3800 nM,64%,–,–,–,–,–
COc1ccc(-c2ccccc2C)cc1[C@H]1C[C@@H]1CN.Cl (racemic),Not Active,Not Active,3470 nM,67%,–,–,–,–,–
NC[C@H]1C[C@@H]1c1ccccc1OCC1CC1 (racemic),–,–,–,60%,–,–,–,–,–
